Source: ChEMBL document CHEMBL1151460, “Identification and evaluation of a highly effective fusion inhibitor for human metapneumovirus” (Antimicrob Agents Chemother, 2008)
The source made the active and inactive calls. The calls are words filed in the database; no cut-off is given here. Where a SMILES comes first, the peptide text is derived from it.

How the values were obtained:
Human metapneumovirus = assay: Antiviral activity against hMPV C-85473 infected in rhesus monkey LLC-MK2 cells after 3 days by RT-PCR; type: functional, organism-based; conditions: C-85473, LLC-MK2, 72 h
Method in brief: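 Twofold serial dilutions of peptide mixed with 107 TCID50 virus in infection medium (Opti-MEM with 2 µg/ml trypsin) and added to LLC-MK2 cells. After 2 h, medium replaced with fresh medium containing the same peptide dilutions. Supernatants collected on day 3 and N gene quantified by real-time RT-PCR (TaqMan). IC50 from triplicate experiments.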

LLC-MK2 = assay: Cytotoxicity against rhesus monkey LLC-MK2 cells at 9 uM after 3 days by MTT assay; type: cell-based, Macaca mulatta; conditions: llc-mk2, 72 h
Method in brief: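 Serial peptide dilutions in hMPV infection medium applied to LLC-MK2 cells for 3 days. MTT (1 mg/ml) added for 2 h at 37°C, dye solubilized in acidic isopropanol, absorbance read at 570. Absorbance below that of control cells taken as cytotoxicity.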

Mus musculus [1] = organism: Mus musculus; assay: Effect on pulmonary inflammation in BALB/c mouse lung assessed as change in perivascular inflammation after 5 days by histopathological analysis; type: functional, organism-based
Method in brief: (§1)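 Female BALB/c mice, 4-6 weeks old, received intranasal hMPV C-85473 (2 x 106 TCID50/ml, 70 µl) or PBS, with or without 7 µM synthetic peptide by the same route. Six lungs/group taken on day 5, fixed in 10% buffered formalin, paraffin-embedded, cut at 5 µm, stained with H&E. Each inflammation type scored on a 0-4 scale.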

Mus musculus [2] = organism: Mus musculus; assay: Effect on airway obstruction in hMPV infected BALB/c mouse assessed as decrease in enhanced pause treated simultaneously with viral challenge
Mus musculus [3] = organism: Mus musculus; assay: Effect on pulmonary inflammation in BALB/c mouse lung assessed as change in peribronchiolar inflammation after 5 days by histopathological analysis; type: functional, organism-based; method in brief: as §1

Row | Compound | IC50 (Human metapneumovirus) | Activity (LLC-MK2) | Activity (Mus musculus [1]) | Activity (Mus musculus [2]) | Activity (Mus musculus [3])
1 | CC[C@H](C)[C@H](NC(=O)[C@H](CCCNC(=N)N)NC(=O)[C@H](CC(N)=O)NC(=O)[C@H](CO)NC(=O)[C@H](CCC(N)=O)NC(=O)[C@H](CC(=O)O)NC(=O)[C@@H](NC(=O)[C@H](CC(C)C)NC(=O)[C@H](C)NC(=O)[C@H](CCC(N)=O)NC(=O)[C@H](CO)NC(=O)[C@H](CC(N)=O)NC(=O)[C@H](CCC(=O)O)NC(=O)[C@@H](NC(=O)[C@H](CO)NC(=O)[C@H](CCC(=O)O)NC(=O)[C@H](Cc1ccccc1)NC(=O)[C@@H](NC(=O)[C@H](CCC(N)=O)NC(=O)[C@H](CC(=O)O)NC(=O)[C@H](CC(C)C)NC(=O)[C@H](C)NC(=O)[C@@H](NC(=O)[C@H](CC(N)=O)NC(=O)[C@@H](N)Cc1ccccc1)C(C)C)C(C)C)[C@@H](C)CC)C(C)C)C(=O)N[C@@H](CC(C)C)C(=O)N[C@@H](CO)C(=O)N[C@@H](CO)C(=O)N[C@@H](C)C(=O)N[C@@H](CCC(=O)O)C(=O)N[C@@H](CCCCN)C(=O)NCC(=O)N[C@@H](CC(N)=O)C(=O)O (H-FNVALDQVFESIENSQALVDQSNRILSSAEKGN-OH) | > 9 µM | Not Active |  |  | 
2 | CC[C@H](C)[C@H](NC(=O)[C@H](CCCNC(=N)N)NC(=O)[C@H](CC(N)=O)NC(=O)[C@H](CO)NC(=O)[C@H](CCC(N)=O)NC(=O)[C@H](CC(=O)O)NC(=O)[C@@H](NC(=O)[C@H](CC(C)C)NC(=O)[C@H](C)NC(=O)[C@H](CCC(N)=O)NC(=O)[C@H](CO)NC(=O)[C@H](CC(N)=O)NC(=O)[C@H](CCC(=O)O)NC(=O)[C@@H](NC(=O)[C@H](CO)NC(=O)[C@H](CCC(=O)O)NC(=O)[C@H](Cc1ccccc1)NC(=O)[C@@H](NC(=O)[C@H](CCC(N)=O)NC(=O)[C@H](CC(=O)O)NC(=O)[C@H](CC(C)C)NC(=O)[C@H](C)NC(=O)[C@@H](NC(=O)[C@H](CC(N)=O)NC(=O)[C@@H](N)Cc1ccccc1)C(C)C)C(C)C)[C@@H](C)CC)C(C)C)C(=O)N[C@@H](CC(C)C)C(=O)N[C@@H](CO)C(=O)N[C@@H](CO)C(=O)N[C@@H](C)C(=O)N[C@@H](CCC(=O)O)C(=O)O (H-FNVALDQVFESIENSQALVDQSNRILSSAE-OH) | > 9 µM | Not Active |  |  | 
3 | CC[C@H](C)[C@H](NC(=O)[C@H](CCCNC(=N)N)NC(=O)[C@H](CC(N)=O)NC(=O)[C@H](CO)NC(=O)[C@H](CCC(N)=O)NC(=O)[C@H](CC(=O)O)NC(=O)[C@@H](NC(=O)[C@H](CC(C)C)NC(=O)[C@H](C)NC(=O)[C@H](CCC(N)=O)NC(=O)[C@H](CO)NC(=O)[C@H](CC(N)=O)NC(=O)[C@H](CCC(=O)O)NC(=O)[C@@H](NC(=O)[C@H](CO)NC(=O)[C@H](CCC(=O)O)NC(=O)[C@H](Cc1ccccc1)NC(=O)[C@@H](NC(=O)[C@H](CCC(N)=O)NC(=O)[C@H](CC(=O)O)NC(=O)[C@H](CC(C)C)NC(=O)[C@H](C)NC(=O)[C@@H](NC(=O)[C@@H](N)CC(N)=O)C(C)C)C(C)C)[C@@H](C)CC)C(C)C)C(=O)N[C@@H](CC(C)C)C(=O)N[C@@H](CO)C(=O)N[C@@H](CO)C(=O)N[C@@H](C)C(=O)O (H-NVALDQVFESIENSQALVDQSNRILSSA-OH) | > 9 µM | Not Active | inactive | inactive | inactive

Molecules with a lower IC50 (Human metapneumovirus), results first:

Row | IC50 (Human metapneumovirus) | Compound | Activity (LLC-MK2) | Activity (Mus musculus [1]) | Activity (Mus musculus [2]) | Activity (Mus musculus [3])
4 | 3.24 µM | CC[C@H](C)[C@H](NC(=O)[C@H](C)NC(=O)[C@@H](NC(=O)[C@@H](NC(=O)[C@H](CCC(=O)O)NC(=O)[C@H](CO)NC(=O)[C@H](CCC(=O)O)NC(=O)[C@@H](N)CC(C)C)C(C)C)[C@@H](C)O)C(=O)N[C@@H](CCCCN)C(=O)N[C@@H](CC(N)=O)C(=O)N[C@@H](C)C(=O)N[C@@H](CC(C)C)C(=O)N[C@@H](CCCCN)C(=O)N[C@@H](CCCCN)C(=O)N[C@H](C(=O)N[C@@H](CC(N)=O)C(=O)N[C@@H](CCC(=O)O)C(=O)N[C@@H](C)C(=O)N[C@H](C(=O)N[C@@H](CO)C(=O)N[C@H](C(=O)N[C@@H](CC(C)C)C(=O)NCC(=O)N[C@@H](CC(N)=O)C(=O)NCC(=O)N[C@H](C(=O)N[C@@H](CCCNC(=N)N)C(=O)N[C@H](C(=O)N[C@@H](CC(C)C)C(=O)N[C@@H](C)C(=O)N[C@H](C(=O)N[C@@H](C)C(=O)N[C@H](C(=O)N[C@@H](CCCNC(=N)N)C(=O)N[C@@H](CCC(=O)O)C(=O)O)C(C)C)[C@@H](C)O)C(C)C)C(C)C)[C@@H](C)O)C(C)C)[C@@H](C)O (H-LESEVTAIKNALKKTNEAVSTLGNGVRVLATAVRE-OH) | Not Active |  |  | 
5 | 3.31 µM | CC[C@H](C)[C@H](NC(=O)[C@H](CCCNC(=N)N)NC(=O)[C@H](CC(N)=O)NC(=O)[C@H](CO)NC(=O)[C@H](CCC(N)=O)NC(=O)[C@H](CC(=O)O)NC(=O)[C@@H](NC(=O)[C@H](CC(C)C)NC(=O)[C@H](C)NC(=O)[C@H](CCC(N)=O)NC(=O)[C@H](CO)NC(=O)[C@H](CC(N)=O)NC(=O)[C@H](CCC(=O)O)NC(=O)[C@@H](NC(=O)[C@H](CO)NC(=O)[C@H](CCC(=O)O)NC(=O)[C@H](Cc1ccccc1)NC(=O)[C@@H](NC(=O)[C@H](CCC(N)=O)NC(=O)[C@H](CC(=O)O)NC(=O)[C@H](CC(C)C)NC(=O)[C@H](C)NC(=O)[C@@H](NC(=O)[C@H](CC(N)=O)NC(=O)[C@H](Cc1ccccc1)NC(=O)[C@H](CCC(N)=O)NC(=O)[C@H](CC(=O)O)NC(=O)[C@H](CCC(=O)O)NC(=O)[C@@H]1CCCN1)C(C)C)C(C)C)[C@@H](C)CC)C(C)C)C(=O)N[C@@H](CC(C)C)C(=O)N[C@@H](CO)C(=O)N[C@@H](CO)C(=O)N[C@@H](C)C(=O)N[C@@H](CCC(=O)O)C(=O)N[C@@H](CCCCN)C(=O)NCC(=O)N[C@@H](CC(N)=O)C(=O)N[C@H](C(=O)NCC(=O)O)[C@@H](C)O (H-PEDQFNVALDQVFESIENSQALVDQSNRILSSAEKGNTG-OH) | Not Active |  |  | 
6 | 1.52 µM | CC[C@H](C)[C@H](NC(=O)[C@H](CCCNC(=N)N)NC(=O)[C@H](CC(N)=O)NC(=O)[C@H](CO)NC(=O)[C@H](CCC(N)=O)NC(=O)[C@H](CC(=O)O)NC(=O)[C@@H](NC(=O)[C@H](CC(C)C)NC(=O)[C@H](C)NC(=O)[C@H](CCC(N)=O)NC(=O)[C@H](CO)NC(=O)[C@H](CC(N)=O)NC(=O)[C@H](CCC(=O)O)NC(=O)[C@@H](NC(=O)[C@H](CO)NC(=O)[C@H](CCC(=O)O)NC(=O)[C@H](Cc1ccccc1)NC(=O)[C@@H](NC(=O)[C@H](CCC(N)=O)NC(=O)[C@H](CC(=O)O)NC(=O)[C@H](CC(C)C)NC(=O)[C@H](C)NC(=O)[C@@H](NC(=O)[C@H](CC(N)=O)NC(=O)[C@@H](N)Cc1ccccc1)C(C)C)C(C)C)[C@@H](C)CC)C(C)C)C(=O)N[C@@H](CC(C)C)C(=O)N[C@@H](CO)C(=O)N[C@@H](CO)C(=O)N[C@@H](C)C(=O)N[C@@H](CCC(=O)O)C(=O)N[C@@H](CCCCN)C(=O)NCC(=O)N[C@@H](CC(N)=O)C(=O)N[C@H](C(=O)NCC(=O)O)[C@@H](C)O (H-FNVALDQVFESIENSQALVDQSNRILSSAEKGNTG-OH) | Not Active |  |  | 
